Experimental data collected from several papers.
Protocols differ between the studies behind these lines.
PIM3: Serine/threonine-protein kinase pim-3 (PIM3, Homo sapiens, UniProt Q86V86)

Structure (SMILES)	target	assay	conditions	measurement	result
O=C(Nc1cccnn1)N1CCN([C@@H]2CCOc3cc(C(F)(F)F)ccc32)CC1	5-hydroxytryptamine receptor 1B (Htr1b, Rattus norvegicus, UniProt P28564)	cell-free assay	20 µM	inhibition	9%
C=CC(=O)N1CCC[C@@H](n2nc(-c3ccc(Oc4ccccc4)cc3)c3c(N)ncnc32)C1	Dual specificity tyrosine-phosphorylation-regulated kinase 1B (DYRK1B, Homo sapiens, UniProt Q9Y463)	cell-free assay	1 µM	remaining signal	136%
CCOC(=O)c1ccc(OC(=O)CCCCCNC(=N)N)cc1	Ubiquitin carboxyl-terminal hydrolase isozyme L3 (UCHL3, Homo sapiens, UniProt P15374)	enzyme activity, inhibitor	10 µM	inhibition	4%
CCN(CC)CCCC[C@H](NC(=O)[C@H](CC(C)C)NC(=O)[C@H](C)NC(=O)[C@H](Cc1ccccc1)NC(=O)c1ccc(C(C)(C)C)cc1)C(=O)N[C@@H](CO)C(=O)OC	Bromodomain testis-specific protein, BD1 (BRDT, Homo sapiens, UniProt Q58F21)	thermal stability, DSF	25 µM	ΔTm	-0.19 °C
N#Cc1ccc(NCCNCC(=O)N2N=CCC2C#N)nc1 (centres unmarked)	Dipeptidyl peptidase 2 (Homo sapiens, UniProt Q9UHL4)	enzyme activity, inhibitor	10 µM	inhibition	30%
Cc1nn(C)cc1-c1nc2c(N3CCN(Cc4ccc(Cl)cc4)CC3)c(Cl)cnc2[nH]1	PIM3	binding, competition with immobilised ligand	1 µM	remaining binding	100%
Nc1ncc(-c2nc(N3CCOCC3)nc(N3CCOCC3)n2)c(C(F)F)n1	PIM3	binding, competition with immobilised ligand	10 µM	remaining binding	89%
COc1ncccc1-c1cnn2ccc(N3CCN(C(=O)OC(C)C)CC3)nc12	Dual specificity testis-specific protein kinase 1 (TESK1, Homo sapiens, UniProt Q15569)	binding, competition with immobilised ligand	1 µM	remaining binding	93%
